Measured values from ChEMBL document CHEMBL1145471, “Small molecule regulators of autophagy identified by an image-based high-throughput screen” (Proc Natl Acad Sci U S A, 2007).

Legend:
Type in all cases: functional
H4 [1] = assay: Decrease in FYVE-RFP+ vesicle intensity per cell in human H4 cells after 2 hrs relative to control; parameters: concentration or dose not given beside the values; scale not given: the % may be the effect or the level left
Procedure, shortened: (§1)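 H4 cells stably expressing FYVE-RFP (H4-FYVE), grown in DMEM with 10% FBS, penicillin/streptomycin and 2 mM L-glutamine at 37°C, 5% CO2, seeded in 96-well plates and exposed to compound. Fixed in 4% paraformaldehyde, nuclei stained with 3 μg/ml DAPI, FYVE-RFP+ vesicles quantified by high-throughput fluorescence microscopy against DMSO control. Triplicate wells, mean ± SD.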

H4 [2] = assay: Increase in light chain 3-GFP+ autophagosome vesicle area per cell in human H4 cells at 6.0 uM after 24 hrs by high throughput fluorescence microscopy relative to control
Procedure, shortened: (§2)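 H4 cells stably expressing LC3-GFP, seeded in 96-well plates and exposed to compound for 24 h; fixed in 4% paraformaldehyde, nuclei stained with 3 μg/ml DAPI. Automated fluorescence microscopy scored number, size and intensity of LC3-GFP spots; values expressed relative to DMSO-treated wells, rapamycin positive control. Triplicate wells, mean ± SD; experiments repeated three times.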

H4 [3] = assay: Increase in long-lived protein degradation in human H4 cells after 24 hrs relative to control; parameters: concentration or dose not given beside the values
H4 [4] = assay: Increase in light chain 3-GFP+ autophagosome vesicle number per cell in human H4 cells at 6.0 uM after 24 hrs by high throughput fluorescence microscopy relative to control
Procedure, shortened: (§3)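 H4 cells stably expressing LC3-GFP, kept in DMEM/10% FBS at 37°C, 5% CO2, were seeded in 96-well plates and exposed to compound for 24 h. Cells were then fixed in 4% paraformaldehyde and stained with 3 μg/ml DAPI. Automated fluorescence microscopy scored the number, size and intensity of LC3-GFP spots. Values are percent of DMSO wells, in triplicate, mean ± SD. Rapamycin served as positive control.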

H4 [5] = assay: Increase in long-lived protein degradation in human H4 cells after 4 hrs relative to control; parameters: concentration or dose not given beside the values
H4 [6] = assay: Decrease in FYVE-RFP+ vesicle intensity per cell in human H4 cells after 4 hrs relative to control; parameters: concentration or dose not given beside the values; scale not given: the % may be the effect or the level left; procedure, shortened: as §1
H4 [7] = assay: Induction of light chain 3-GFP level in human H4 cells at 6.0 uM after 24 hrs by high throughput fluorescence microscopy relative to control; procedure, shortened: as §3
H4 [8] = assay: Increase in long-lived protein degradation in human H4 cells after 2 hrs relative to control; parameters: concentration or dose not given beside the values
H4 [9] = assay: Increase in long-lived protein degradation in human H4 cells after 1 hr relative to control; parameters: concentration or dose not given beside the values
H4 [10] = assay: Decrease in FYVE-RFP+ vesicle intensity per cell in human H4 cells after 8 hrs relative to control; parameters: concentration or dose not given beside the values; scale not given: the % may be the effect or the level left; procedure, shortened: as §1
H4 [11] = assay: Increase in light chain 3-GFP+ autophagosome vesicle intensity per cell in human H4 cells at 6.0 uM after 24 hrs by high throughput fluorescence microscopy relative to control; procedure, shortened: as §2
H4 [12] = assay: Induction of light chain 3-GFP level in human H4 cells at 6.2 uM after 24 hrs by high throughput fluorescence microscopy relative to control
Procedure, shortened: (§4)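 H4 cells stably expressing LC3-GFP, grown in DMEM with 10% FBS, penicillin/streptomycin and 2 mM L-glutamine at 37°C, 5% CO2. Cells were seeded in 96-well plates and exposed to library compounds at 3–12 μM for 24 h, then fixed in 4% paraformaldehyde and stained with 3 μg/ml DAPI. LC3-GFP spot number, size and intensity were measured by high-throughput fluorescence microscopy and expressed relative to DMSO. Triplicates, mean ± SD.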

H4 [13] = assay: Increase in light chain 3-GFP+ autophagosome vesicle area per cell in human H4 cells at 6.2 uM after 24 hrs by high throughput fluorescence microscopy relative to control
Procedure, shortened: (§5)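 H4 cells stably expressing LC3-GFP, seeded in 96-well plates and exposed to compound for 24 h; screening concentrations were 3–12 μM, with rapamycin 0.22 μM and bafilomycin A1 0.40 μM. Cells fixed in 4% paraformaldehyde and stained with 3 μg/ml DAPI. Number, size and intensity of LC3-GFP spots measured by high-throughput fluorescence microscopy and expressed as percent of DMSO-treated wells. Rapamycin was the positive control. Triplicate wells, mean ± SD; experiments repeated three times.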

H4 [14] = assay: Increase in light chain 3-GFP+ autophagosome vesicle number per cell in human H4 cells at 6.2 uM after 24 hrs by high throughput fluorescence microscopy relative to control
Procedure, shortened: (§6)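 H4 cells stably expressing LC3-GFP were grown in DMEM with 10% FBS and 2 mM L-glutamine at 37°C, 5% CO2. They were exposed to each compound for 24 h, with DMSO as negative and rapamycin as positive control. Cells were then fixed in 4% paraformaldehyde and stained with 3 μg/ml DAPI. High-throughput fluorescence imaging scored LC3-GFP spot number, size and intensity, expressed relative to DMSO. Mean ± SD of triplicates; experiments repeated three times.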

H4 [15] = assay: Increase in light chain 3-GFP+ autophagosome vesicle intensity per cell in human H4 cells at 6.2 uM after 24 hrs by high throughput fluorescence microscopy relative to control; procedure, shortened: as §6
H4 [16] = assay: Increase in light chain 3-GFP+ autophagosome vesicle intensity per cell in human H4 cells at 6.9 uM after 24 hrs by high throughput fluorescence microscopy relative to control; procedure, shortened: as §6
H4 [17] = assay: Increase in light chain 3-GFP+ autophagosome vesicle area per cell in human H4 cells at 6.9 uM after 24 hrs by high throughput fluorescence microscopy relative to control; procedure, shortened: as §5
H4 [18] = assay: Induction of light chain 3-GFP level in human H4 cells at 6.9 uM after 24 hrs by high throughput fluorescence microscopy relative to control; procedure, shortened: as §4
H4 [19] = assay: Increase in light chain 3-GFP+ autophagosome vesicle number per cell in human H4 cells at 6.9 uM after 24 hrs by high throughput fluorescence microscopy relative to control; procedure, shortened: as §6
H4 [20] = assay: Increase in light chain 3-GFP+ autophagosome vesicle area per cell in human H4 cells at 5.2 uM after 24 hrs by high throughput fluorescence microscopy relative to control; procedure, shortened: as §5
H4 [21] = assay: Induction of light chain 3-GFP level in human H4 cells at 5.2 uM after 24 hrs by high throughput fluorescence microscopy relative to control; procedure, shortened: as §4
H4 [22] = assay: Increase in light chain 3-GFP+ autophagosome vesicle intensity per cell in human H4 cells at 5.2 uM after 24 hrs by high throughput fluorescence microscopy relative to control; procedure, shortened: as §6
H4 [23] = assay: Increase in light chain 3-GFP+ autophagosome vesicle number per cell in human H4 cells at 5.2 uM after 24 hrs by high throughput fluorescence microscopy relative to control; procedure, shortened: as §6
H4 [24] = assay: Effect on FYVE-RFP+ vesicle intensity per cell in human H4 cells after 8 hrs relative to control; parameters: concentration or dose not given beside the values; procedure, shortened: as §1
H4 [25] = assay: Effect on FYVE-RFP+ vesicle intensity per cell in human H4 cells after 2 hrs relative to control; parameters: concentration or dose not given beside the values; procedure, shortened: as §1
H4 [26] = assay: Effect on FYVE-RFP+ vesicle intensity per cell in human H4 cells after 4 hrs relative to control; parameters: concentration or dose not given beside the values; procedure, shortened: as §1

| Structure (SMILES) | Activity (H4 [1]) | Activity (H4 [3]) | Activity (H4 [5]) | Activity (H4 [6]) | Activity (H4 [8]) | Activity (H4 [9]) | Activity (H4 [10]) | Activity (H4 [20]) | Activity (H4 [21]) | Activity (H4 [22]) | Activity (H4 [23]) | also measured |
| --- | --- | --- | --- | --- | --- | --- | --- | --- | --- | --- | --- | --- |
| CC1(C)C(C=C(Cl)Cl)C1C(=O)OC(C#N)c1cccc(Oc2ccccc2)c1 (stereo not drawn) [ALPHA-CYPERMETHRIN] | 33.75% | 103.75% | 98.36% | 29.13% | 95.28% | 94.75% | 58.22% | – | – | – | – | Activity (H4 [2]): 200.12%; Activity (H4 [4]): 174.74%; Activity (H4 [7]): 97.45%; Activity (H4 [11]): 208.14% |
| CC(C)[C@@H](O)CC[C@@H](C)[C@H]1CC[C@H]2[C@@H]3CC=C4C[C@@H](O)CC[C@]4(C)[C@H]3CC[C@]12C | 38.02% | 106.22% | 89.7% | 38.32% | 105.76% | 125.06% | 38.51% | – | – | – | – | Activity (H4 [12]): 108.2%; Activity (H4 [13]): 299.59%; Activity (H4 [14]): 220.93%; Activity (H4 [15]): 648.9% |
| O=S(=O)(c1cccc2c(Cl)cccc12)N1CCCNCC1 | – | – | – | – | – | – | – | – | – | – | – | Activity (H4 [16]): 447.81%; Activity (H4 [17]): 272.31%; Activity (H4 [18]): 82.33%; Activity (H4 [19]): 210.65% |
| C=C1[C@@H](C)[C@H]2[C@H](Cc3ccccc3)NC(=O)[C@]23OC(=O)/C=C/[C@H](O)CCC[C@@H](C)C/C=C/[C@H]3[C@@H]1O [CYTOCHALASIN B] | – | – | – | – | – | – | – | 247.77% | 30.58% | 286.43% | 208.73% | – |
| CC[C@H]1[C@@H]2C=C[C@H]3[C@@H](C[C@H]4/C=C/C(=O)C5=C[C@H](CCCNC(=O)/C=C\C[C@H]34)NC5=O)[C@H]2C[C@H]1C [IKARUGAMYCIN] | – | – | – | – | – | – | – | 107.27% | 50.16% | 172.85% | 75.79% | – |
| CC(/C=C/C(=O)NO)=C\[C@@H](C)C(=O)c1ccc(N(C)C)cc1 [TRICHOSTATIN] | – | – | – | – | – | – | – | 864.85% | 40.15% | 1649.69% | 636.52% | – |
| O=C1Nc2ccccc2/C1=C1/Nc2ccccc2C1=O [INDIRUBIN] | 73.16% | 100.5% | 95.3% | 35.1% | 94.5% | 105.91% | 59.18% | – | – | – | – | – |
| C=C[C@H]1CN2CC[C@H]1C[C@H]2[C@H](O)c1ccnc2ccc(OC)cc12 [QUININE] | – | 103.56% | 99.32% | – | 110.94% | 94.35% | – | – | – | – | – | Activity (H4 [16]): 165.01%; Activity (H4 [24]): 60.7%; Activity (H4 [25]): 70.35%; Activity (H4 [26]): 78.03%; Activity (H4 [17]): 160.38%; Activity (H4 [18]): 115.16%; Activity (H4 [19]): 146.94% |
| CC1(C)[C@@H](O)C[C@H]2[C@](C)(O)[C@@H]3CC[C@@H]4[C@@H](O)[C@@]3(C[C@@H](O)[C@@]21O)C[C@@]4(C)O [GRAYANOTOXIN III] | 45.44% | 91.03% | 90.49% | 39.37% | 96.23% | 95.81% | 39.83% | – | – | – | – | Activity (H4 [2]): 154.31%; Activity (H4 [4]): 130.17%; Activity (H4 [7]): 129.36%; Activity (H4 [11]): 210.65% |
| CC(C)COCC(CN(Cc1ccccc1)c1ccccc1)N1CCCC1 (stereo unspecified) [BEPRIDIL] | 65.27% | 117.59% | 98.78% | 45.17% | 112.64% | 101.9% | 35.94% | – | – | – | – | Activity (H4 [12]): 111.92%; Activity (H4 [13]): 160.34%; Activity (H4 [14]): 144.05%; Activity (H4 [15]): 168.39% |
| CCCC[C@@H](C=O)NC(=O)[C@H](CC(C)C)NC(=O)OCc1ccccc1 [CALPEPTIN] | 58.44% | 81.62% | 78.67% | 63.28% | 68.3% | 73.3% | 61.02% | – | – | – | – | Activity (H4 [16]): 232.89%; Activity (H4 [17]): 207.34%; Activity (H4 [18]): 128.87%; Activity (H4 [19]): 177.07% |
| COc1ccc(CCCOC(Cn2ccnc2)c2ccc(OC)cc2)cc1 (stereo unspecified) | – | – | – | – | – | – | – | – | – | – | – | Activity (H4 [12]): 42.96%; Activity (H4 [13]): 209.11%; Activity (H4 [14]): 179.88%; Activity (H4 [15]): 285.59% |
| COc1ccc(CCN(C)CCC[C@](C#N)(c2ccc(OC)c(OC)c2)C(C)C)cc1OC [VERAPAMIL] | – | 94.39% | 97.84% | – | 114.92% | 103.33% | – | 200.63% | 132.44% | 238.6% | 168.55% | – |
| Fc1ccc(C(c2ccc(F)cc2)N2CCN(C/C=C/c3ccccc3)CC2)cc1 [FLUNARIZINE] | 53.92% | 113.6% | 93.65% | 44.48% | 107.1% | 97.33% | 48.6% | 179.26% | 104.67% | 203.66% | 155.03% | – |
| CN(CCc1ccc(Cl)c(Cl)c1)CC(O)COc1ccc(NS(C)(=O)=O)cc1 (stereo unspecified) | – | 96.25% | 91.75% | – | 86.27% | 95.15% | – | 192.05% | 135.28% | 222.83% | 166.24% | Activity (H4 [24]): 66.35%; Activity (H4 [25]): 68.06%; Activity (H4 [26]): 71.97% |
| O=c1cc(N2CCOCC2)oc2c(-c3ccccc3)cccc12 [LY-294002] | 24.99% | – | – | 14.79% | – | – | 11.09% | – | – | – | – | – |
